Data reported in ChEMBL document CHEMBL1130282, “Syntheses and structure-activity relationships of taxoids derived from 14 beta-hydroxy-10-deacetylbaccatin III” (J Med Chem, 1997).

Tests used:
MCF7R = experiment: Growth inhibition of human mammary carcinoma 180 fold resistant to doxorubicin (MCF-7-R) cell line; format: functional, cell-based
HT-29 = experiment: Growth inhibition of human colon carcinoma (HT-29) cell line; format: functional, cell-based
Method in brief: (§1)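 Cells seeded at 400/well, attached overnight, grown in RPMI-1640 with 5% fetal bovine serum and 5% Nu Serum. Taxanes in DMSO, diluted in medium, 72 h exposure, triplicate wells. Fixed with ice-cold 50% TCA (1 h, 4 °C), stained with 0.4% sulforhodamine B, dye dissolved in 10 mM Tris (pH 10.5), OD 570 nm. IC50 from sigmoid-Emax nonlinear regression, weighted by reciprocal squared predicted effect.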

[1] = Ratio of growth inhibition (IC50) of MCF7-R / MCF-7 cell lines; format: functional, Homo sapiens
MCF7 = experiment: Growth inhibition of human mammary carcinoma (MCF-7) cell line; format: functional, cell-based; method in brief: as §1
A121 = experiment: Growth inhibition of human ovarian carcinoma (A121) cell line; format: functional, cell-based; method in brief: as §1
A549 = experiment: Growth inhibition of human non-small-lung carcinoma (A549) cell line; format: functional, cell-based

| SMILES | IC50 (MCF7R) [nM] | IC50 (HT-29) [nM] | Ratio [1] | IC50 (MCF7) [nM] | IC50 (A121) [nM] | IC50 (A549) [nM] |
| --- | --- | --- | --- | --- | --- | --- |
| C/C=C/C(=O)O[C@H]1C(=O)[C@@]2(C)C([C@H](OC(=O)c3ccccc3)[C@]34OC(=O)O[C@H]3[C@H](OC(=O)[C@H](O)[C@H](C=C(C)C)NC(=O)OC(C)(C)C)C(C)=C1C4(C)C)[C@]1(OC(C)=O)COC1C[C@@H]2O (stereo not given in full) | 17 | 1.5 | 43 | 0.4 | 0.8 | 0.5 |
| CC(=O)O[C@@]12COC1C[C@H](O)[C@@]1(C)C(=O)[C@H](O)C3=C(C)[C@@H](OC(=O)[C@H](O)[C@H](CC(C)C)NC(=O)OC(C)(C)C)[C@@H]4OC(=O)O[C@]4([C@@H](OC(=O)c4ccccc4)C21)C3(C)C (stereo not given in full) | 385 | 3.4 |  | 2.7 | 1 | 1.8 |
| CC(=O)O[C@@]12CO[C@@H]1C[C@H](O)[C@@]1(C)C(=O)[C@H](O)C3=C(C)[C@@H](OC(=O)[C@H](O)[C@@H](NC(=O)OC(C)(C)C)c4ccccc4)[C@H](O)[C@@](O)([C@@H](OC(=O)c4ccccc4)C12)C3(C)C (stereo not given in full) | > 1000 |  |  |  |  |  |
| CC(=O)O[C@@]12COC1C[C@H](O)[C@@]1(C)C(=O)[C@H](O)C3=C(C)[C@@H](OC(=O)[C@H](O)[C@@H](NC(=O)OC(C)(C)C)c4ccccc4)[C@@H]4OC(=O)O[C@]4([C@@H](OC(=O)c4ccccc4)C21)C3(C)C (stereo not given in full) | 543 | 1.8 | 302 | 1.8 | 6.2 | 2.1 |
| C/C=C/C(=O)O[C@H]1C(=O)[C@@]2(C)C([C@H](OC(=O)c3ccccc3)[C@]34OC(=O)O[C@H]3[C@H](OC(=O)[C@H](O)[C@H](C=C(C)C)NC(=O)CCCCC)C(C)=C1C4(C)C)[C@]1(OC(C)=O)COC1C[C@@H]2O (stereo not given in full) | 137 | 28 | 65 | 2.1 | 17 | 25 |
| CC(=O)O[C@@]12COC1C[C@H](O)[C@@]1(C)C(=O)[C@H](O)C3=C(C)[C@@H](OC(=O)[C@H](O)[C@H](CC(C)(C)C)NC(=O)OC(C)(C)C)[C@@H]4OC(=O)O[C@]4([C@@H](OC(=O)c4ccccc4)C21)C3(C)C (stereo not given in full) | > 1000 | 52 |  | 48 | 106 | 51 |
| CCCCCC(=O)N[C@@H](c1ccccc1)[C@@H](O)C(=O)O[C@@H]1C(C)=C2[C@@H](O)C(=O)[C@@]3(C)C([C@H](OC(=O)c4ccccc4)[C@@]4(OC(=O)O[C@@H]14)C2(C)C)[C@]1(OC(C)=O)COC1C[C@@H]3O (stereo not given in full) | > 1000 | 157 |  | 13 | 330 | 389 |
| CC(=O)O[C@@]12COC1C[C@H](O)[C@@]1(C)C(=O)[C@H](O)C3=C(C)[C@@H](OC(=O)[C@H](O)[C@@H](NC(=O)c4ccccc4)c4ccccc4)[C@@H]4OC(=O)O[C@]4([C@@H](OC(=O)c4ccccc4)C21)C3(C)C (stereo not given in full) | > 1000 | 24 |  | 11 | 105 | 33 |
| CCC[C@H](NC(=O)OC(C)(C)C)[C@@H](O)C(=O)O[C@@H]1C(C)=C2[C@@H](OC(C)=O)C(=O)[C@@]3(C)C([C@H](OC(=O)c4ccccc4)[C@@]4(OC(=O)O[C@@H]14)C2(C)C)[C@]1(OC(C)=O)COC1C[C@@H]3O (stereo not given in full) | 201 | 4.8 | 44 | 4.6 | 2.3 | 4.7 |
| CC(=O)O[C@@]12COC1C[C@H](O)[C@@]1(C)C(=O)[C@H](O)C3=C(C)[C@@H](OC(=O)[C@H](O)[C@@H](NC(=O)OC(C)(C)C)c4ccco4)[C@@H]4OC(=O)O[C@]4([C@@H](OC(=O)c4ccccc4)C21)C3(C)C (stereo not given in full) | 135 | 0.6 | 270 | 0.5 | 0.4 | 0.5 |
| CCCCCC(=O)N[C@@H](C=C(C)C)[C@@H](O)C(=O)O[C@@H]1C(C)=C2[C@@H](OC(=O)C3CC3)C(=O)[C@@]3(C)C([C@H](OC(=O)c4ccccc4)[C@@]4(OC(=O)O[C@@H]14)C2(C)C)[C@]1(OC(C)=O)COC1C[C@@H]3O (stereo not given in full) | 321 | 16 | 100 | 3.2 | 12 | 18 |
| CC(=O)O[C@@]12COC1C[C@H](O)[C@@]1(C)C(=O)[C@H](OC(=O)N(C)C)C3=C(C)[C@@H](OC(=O)[C@H](O)[C@H](C=C(C)C)NC(=O)OC(C)(C)C)[C@@H]4OC(=O)O[C@]4([C@@H](OC(=O)c4ccccc4)C21)C3(C)C (stereo not given in full) | 33 | 1.2 | 83 | 0.4 | 0.7 | 0.6 |
| CCC[C@H](NC(=O)OC(C)(C)C)[C@@H](O)C(=O)O[C@@H]1C(C)=C2[C@@H](O)C(=O)[C@@]3(C)C([C@H](OC(=O)c4ccccc4)[C@@]4(OC(=O)O[C@@H]14)C2(C)C)[C@]1(OC(C)=O)COC1C[C@@H]3O (stereo not given in full) | 265 | 3.8 | 92 | 4.2 | 2.1 | 4.4 |
| CC(=O)O[C@H]1C(=O)[C@@]2(C)C([C@H](OC(=O)c3ccccc3)[C@]34OC(=O)O[C@H]3[C@H](OC(=O)[C@H](O)[C@@H](NC(=O)OC(C)(C)C)c3ccco3)C(C)=C1C4(C)C)[C@]1(OC(C)=O)COC1C[C@@H]2O (stereo not given in full) | 49 | 0.6 | 96 | 0.5 | 0.4 | 0.5 |
| CCCCCC(=O)N[C@@H](C=C(C)C)[C@@H](O)C(=O)O[C@@H]1C(C)=C2[C@@H](OC(=O)N(C)C)C(=O)[C@@]3(C)C([C@H](OC(=O)c4ccccc4)[C@@]4(OC(=O)O[C@@H]14)C2(C)C)[C@]1(OC(C)=O)COC1C[C@@H]3O (stereo not given in full) | 295 | 5.1 |  | 1.7 | 4.8 | 5.5 |
